Source: PubChem
In the library only some 2.6% were active in any assay of this set; here they are far more common.
Rin1-Abl PPI inh: human Rin1-Abl interaction inhibition; TR-FRET Rin1/Abl binding, biochemical; inhibition, % at 7.35 µM; hit rate 0.4% among 360,000; P00519+Q13671; in the data active = inhibition above about 5%, passing the limit was not always enough
Rce1 inhib: yeast Ras-converting enzyme inhibition; calls only; yeast membranes, quenched prenylated peptide cleavage fluorescence; hit rate 0.27% among 290,000; AID 2563;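 active = fall in fluorescence gain of 50% or more versus controls, with final raw signal at or below 3038400; inconclusive = same 50% fall but final raw signal above 3038400; inactive = fall in fluorescence gain under 50%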;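 also: plate controls were neutral control wells for no effect and wells lacking membranes for full effect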
Target sequence (Q03530 whole entry, looked up): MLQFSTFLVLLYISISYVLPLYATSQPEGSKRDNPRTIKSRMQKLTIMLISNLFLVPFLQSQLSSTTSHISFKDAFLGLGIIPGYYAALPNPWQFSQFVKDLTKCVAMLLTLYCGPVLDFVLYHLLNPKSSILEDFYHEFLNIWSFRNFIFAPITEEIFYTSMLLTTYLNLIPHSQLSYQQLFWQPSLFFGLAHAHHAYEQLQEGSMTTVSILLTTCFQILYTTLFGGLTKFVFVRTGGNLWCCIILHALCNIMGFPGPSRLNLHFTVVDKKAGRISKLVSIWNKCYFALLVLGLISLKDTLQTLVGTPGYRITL
GRK2 aptamer HTS: inhibitors of human GRK2 displacing RNA aptamer. P25098. inhibition of aptamer binding, % at 10 µM. bead flow cytometry, FAM-aptamer displacement from GRK2. hit rate 0.59% among 330,000;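 active = inhibition of aptamer binding above 40%, roughly 3 SD of noise, on plates passing a quality check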;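 also: median bead fluorescence of bound FAM aptamer so fluorescent compounds give negative values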
SKN-1 inh: inhibitors of C. elegans SKN-1; C. elegans VP596 Pgst-4::GFP/RFP ratio, acrylamide-induced, 24 h; inhibition, % at 21.8 µM; hit rate 0.49% among 360,000;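 active = interference check ratio from 0.5 to 1.5 plus GFP to RFP signal ratio inhibition reaching or exceeding a fixed threshold, cut at about 30% in these data, passing the limit was not always enough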
Myeloid diff MLP: compounds promoting myeloid differentiation; AID 624256; hit rate 1% among 360,000; calls only at 10 µM; ER-HoxA9 myeloid progenitors, lysozyme-GFP differentiation, flow cytometry;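 active = normalized GFP-positive differentiation at or above the plate's own cutoff, the solvent-only control mean plus 3 SD; inconclusive = no clear call, values can overlap the other calls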;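 also: cells exposed to compound for four days before flow analysis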
T cell modulator: modulates CD8 T cell binding to vesicles; 2C CD8+ T cell-vesicle binding, flow cytometry; active compounds read low; response (vesicle binding), % at 7 µM; hit rate 0.068% among 330,000; AID 2052;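 active = response, share of CD8 T cells binding vesicles, and their 90th percentile fluorescence all below set limits, cut at about 80% in these data, passing the limit was not always enough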;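 also: values below 100% mean blocked vesicle binding to the CD8+ T cells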
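Assay system: 2C TCR transgenic mouse naive CD8+ T cells, MACS-purified | Read-out: CD8+ gate FL2 mean fluorescence as % of same-row positive control | Signal: High-throughput flow cytometry with anti-B7-1 and anti-CD8 staining | Timing: Binding step 1.5 h, 37 °C, antibody labelling 20 min, ice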
* hit, by the source's call; i = inactive; ? = inconclusive; . = no result shown; + = active, no number.

SMILES | Rin1-Abl PPI inh | Rce1 inhib | GRK2 aptamer HTS | SKN-1 inh | Myeloid diff MLP | T cell modulator
COC(=O)c1oc2ccc(Cl)cc2c1-n1cccc1 | -2 | i | 0 | 37* | i | 931
O=C(Nc1ccc(O)cc1)c1c(O)c2c([nH]c1=O)CCCC2 | 3 | i | . | -11 | i | .
O=C(C1CCCCC1)N1CCN(S(=O)(=O)c2ccc(Cl)cc2)CC1 | 0 | i | 3 | 37* | i | 195
COc1ccc2cc(C#N)c(N3CCOCC3)nc2c1 | -5 | i | 1 | 14 | + | 299
C1=C2C[N+]3(CCCC3)CC2Cc2ccc3ccccc3c21 (centres undefined) | -3 | i | 0 | -3 | + | 396
O=C1c2ccc3c4c(ccc(c24)C(=O)N1c1ccc2ccccc2c1)CC3 | 0 | i | 0 | 35* | i | 484
N/C(=N\OC(=O)c1ccco1)c1ccc(Br)cc1 | 1 | i | 0 | 50* | i | 152
COC(=O)c1ccc2c(=O)[nH]c(COC(=O)c3[nH]c(C)c(C(C)=O)c3C)nc2c1 | 1 | . | 0 | -1 | i | 462
CCCN(CC(=O)Nc1ccccc1C)C(=O)C1CC(=O)N(c2ccc(C)cc2)C1 (centres undefined) | -2 | . | . | 8 | i | .
O=C(Nc1ccc2nc(-c3cccs3)[nH]c2c1)c1ccco1 | -3 | i | 0 | -6 | + | 244
CCCCn1c(N)c(N(CC)C(=O)CSc2nnc(-c3ccco3)n2CC)c(=O)[nH]c1=O | -1 | i | 3 | 10 | i | 144
CC(C)c1ccc(C2CC(=O)c3cnc(N4CCc5ccccc5C4)nc3C2)cc1 (centres undefined) | -5 | i | 0 | -5 | i | 135
CC(C)OP(=O)(c1ccc(N(C)C)cc1)C(O)c1ccc(N(C)C)cc1 (centres undefined) | 3 | i | 4 | -14 | i | 254
CCOC(=O)CN1N=C(/C=C/c2ccc(C(C)C)cc2)CCC1=O | 5 | i | 0 | 5 | i | 337
Cc1nn(C)c(C)c1N1C(=O)c2cccc3c(N)ccc(c23)C1=O | -66 | . | 4 | -80 | + | 188
O=C(O)CCc1ccc(-c2cccs2)n1Cc1ccco1 | 1 | + | 1 | 10 | i | 237
COc1ccc(OC)c(NC(=O)c2cc3oc4ccccc4c3cc2O)c1 | -1 | + | 2 | -7 | i | 491
CC(C)(C)OC(=O)[C@H](Cc1ccccc1)NC(=O)c1nc[nH]c1C(=O)N1CCNCC1 | 0 | . | 1 | 2 | i | 266
O=[N+]([O-])c1cc(S(=O)(=O)N2CCCC2)ccc1N/N=C/c1ccncc1 | -3 | i | 9 | 8 | i | 365
CCN(c1ccccc1)S(=O)(=O)c1cccc(C(=O)Nc2ccc(C)cn2)c1 | 0 | i | 6 | 48* | i | i
NS(=O)(=O)c1cccc(NC(=O)COc2ncnc3c2cnn3-c2ccccc2)c1 | -3 | i | 7 | -9 | . | 111
CC(O)CC(=O)NOCc1ccccc1 (centres undefined) | -4 | . | 0 | 11 | i | .
CCc1cccc(OCC(=O)Nc2cc(S(=O)(=O)N3CCOCC3)ccc2N2CCCC2)c1 | 0 | . | 0 | -8 | i | 175
C#CCOCCOCCOCCNc1nc(N2CCN(C(=O)CCCCCCCCCCNC(=O)[C@H]([C@@H](C)CC)n3cc(CCCCCN)nn3)CC2)nc(N2CCN(C(=O)CCCCCCCCCCNC(=O)[C@@H]([C@H](C)CC)n3cc(CCCCCN)nn3)CC2)n1 | . | . | 0 | . | . | 358
O=C1/C(=C/c2cccs2)CCC/C1=C\c1cccs1 | 2 | i | 4 | 38* | i | 215
SMILES | Rin1-Abl PPI inh | Rce1 inhib | GRK2 aptamer HTS | SKN-1 inh | Myeloid diff MLP | T cell modulator
O=C1S/C(=C/c2ccc(N3CCOCC3)o2)C(=O)N1Cc1c(F)cccc1Cl | -3 | i | 0 | 13 | + | 255
CCOc1cccc(-c2nnc3n2N=C(c2cc(OC)ccc2OC)CS3)c1 | -2 | i | 0 | 8 | i | 497
COCCNC(=O)c1ccc(-c2ccc(OC)cc2C)c2ccoc12 | -5 | . | . | 36* | i | .
Cc1ccc(C(=O)Nc2cc(-c3ccn[nH]3)c(C)n(N)c2=O)cc1 | -2 | i | 0 | 0 | i | 177
CC(=O)Nc1ccc(S(=O)(=O)N2CCN(S(=O)(=O)c3ccc(NC(C)=O)cc3)CC2)cc1 | -3 | i | 0 | 15 | i | 201
COc1ccc(OCC(=O)Nc2ccc(S(=O)(=O)Nc3cc(C)nc(C)n3)cc2)cc1 | 0 | i | 1 | 10 | i | 254
CCOC(=O)N1CCN(C(=O)Nc2ccc(Cl)cc2)CC1 | -1 | i | 0 | 35* | i | 260
N=C1C(c2ccccc2)=C(O)CN1NC(=O)c1ccccc1 | -2 | i | 0 | -10 | + | 182
Cn1c(Cc2ccccc2)nnc1SCC(=O)NC1CCCC1 | 0 | i | 1 | 12 | i | 932
c1ccc(CNc2nc(NCc3ccccc3)c3ccccc3n2)cc1 | 1 | + | . | 32 | i | 225
COc1ccc2c(C)cc(SCC(=O)Nc3nsc(-c4ccc(C)cc4)n3)nc2c1 | 2 | i | 45* | -5 | i | 152
CC[N+]1=C(C)C(C)(C)c2cc(C)ccc21 | -1 | i | 34 | 71 | + | 297
Cc1cc(N2CCN(C)CC2)ccc1NC(=O)c1ccc(-c2ccc(Cl)cc2)o1 | 0 | i | 0 | 10 | + | 331
Cc1nn(C)cc1S(=O)(=O)N1CCN(c2ccccc2F)CC1 | 2 | i | 0 | -3 | i | 524
Cc1cc2cc(C(=O)N3CCc4c([nH]c5ccccc45)C3c3ccccn3)ccc2o1 (centres undefined) | -2 | + | 1 | 18 | i | i
COCCN(C(=O)/C=C/c1cccc([N+](=O)[O-])c1)c1c(N)n(Cc2ccccc2)c(=O)[nH]c1=O | -1 | . | 0 | 10 | i | 176
CCC(C(=O)NC1CC1)n1nc(C)c2c(C)n(-c3ccccc3)nc2c1=O (centres undefined) | -1 | i | 4 | 3 | i | 472
O=c1cc(Cn2ccnc2)c2cc(O)ccc2o1 | 1 | i | 11 | 21 | i | 246
Cc1cccc(OCc2nnc(SCC(=O)Nc3ncc(C)s3)o2)c1 | -1 | i | 1 | -12 | i | 187
CCCCNC(=O)C(C)N(CCN(C)C)C(=O)CCCN1C(=O)NC(c2ccc([N+](=O)[O-])cc2)C(C(=O)OCc2ccccc2)=C1C (centres undefined) | -1 | . | 0 | 5 | + | .
O=C(N/N=C/c1cn(Cc2ccccc2)c2ccccc12)c1cc(O)cc(O)c1 | -2 | + | 11 | 19 | i | 359
CCOc1ccc(N(CC(=O)N2CCc3ccccc32)S(=O)(=O)c2c(C)noc2C)cc1 | -1 | i | 3 | 3 | + | 514
O=[N+]([O-])c1cccc(OCCN2CCC(Cc3ccccc3)CC2)c1 | 0 | i | 0 | 11 | i | 220
